Assay results taken from ChEMBL document CHEMBL3085768, “Structure-guided design of potent diazobenzene inhibitors for the BET bromodomains” (J Med Chem, 2013).
Calls of active or inactive are those of the source. No cut-off for these calls is given here.

Columns and labels:
[1] = biological target: T1, Bromodomain-containing protein 4 (Homo sapiens, UniProt O60885); experiment: Displacement of fluorescein-labeled MS574 from recombinant human BRD4 BrD1 after 1 hr by fluorescence anisotropy assay
Procedure, shortened: (§1)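 Competition fluorescence anisotropy with His-tag-removed recombinant bromodomain (Ni-IDA purified, thrombin cleaved) at 0.25–1 µM, chosen so that 50–80% of probe is bound. FITC-labeled probe at 80 nM (≤2Kd), unlabeled ligand titrated, in PBS pH 7.4, read after 1 h at 25 °C. IC50 from curve fit, converted to Ki with the Nikolovska-Coleska correction to Cheng-Prusoff (one-site competitive). The resolvable Ki is limited by the probe Kd.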

[2] = biological target: T1, Bromodomain-containing protein 4; experiment: Displacement of fluorescein-labeled MS574 from recombinant human BRD4 BrD2 after 1 hr by fluorescence anisotropy assay; procedure, shortened: as §1
[3] = biological target: SWI/SNF-related matrix-associated actin-dependent regulator of chromatin subfamily A member 4 (Homo sapiens, UniProt P51532); experiment: Displacement of fluorescein-labeled MS239 from recombinant human SMARCA4 bromodomain after 1 hr by fluorescence anisotropy assay; procedure, shortened: as §1
[4] = biological target: T2, Bromodomain-containing protein 3 (Homo sapiens, UniProt Q15059); experiment: Displacement of fluorescein-labeled MS574 from recombinant human BRD3 BrD2 after 1 hr by fluorescence anisotropy assay; procedure, shortened: as §1
[5] = biological target: Bromodomain-containing protein 4 (Mus musculus) (UniProt Q9ESU6); experiment: (§2) Inhibition of BRD4 in LPS-stimulated mouse RAW264.7 cells assessed as inhibition of NF-kappaB-mediated nitric oxide production preincubated for 30 mins followed by LPS stimulation measured after 24 hrs by spectrophotometric analysis; format: cell-based
Procedure, shortened: (§3)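 RAW264.7 cells in DMEM/10% FBS, plated at 3 × 10^5 cells/mL, pretreated with inhibitor 30 min, then LPS (1 µg/mL) plus inhibitor for 24 h. Inhibitor concentrations 0.28–50000 nM from DMSO stock, final DMSO 0.05% (v/v). Nitrite in the supernatant was measured spectrophotometrically at 520 nm.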

[6] = biological target: T3, Bromodomain-containing protein 4 (Mus musculus, UniProt Q9ESU6); experiment: as §2; format: cell-based; procedure, shortened: as §3
[7] = tested on: RAW264.7; experiment: Cytotoxicity against mouse RAW264.7 cells assessed as cell viability up to 100 uM after 24 hrs by MTT assay; format: cell-based; conditions: raw264.7, 24 h
Procedure, shortened: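 RAW264.7 macrophages seeded at 1 × 10^4 cells/well, settled 18 h at 37 °C, then exposed to inhibitors up to 100 µM for 24 h. Compounds were predissolved in DMSO and diluted in medium, final DMSO 0.05% (v/v). MTT (4 mg/ml) was added for 4 h at 37 °C, formazan solubilized in DMSO, and absorbance read at 570/630 nm.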

[8] = biological target: CREB-binding protein (Homo sapiens, UniProt Q92793); experiment: Displacement of fluorescein-labeled MS226 from recombinant human CBP bromodomain after 1 hr by fluorescence anisotropy assay; procedure, shortened: as §1
[9] = biological target: T2, Bromodomain-containing protein 3; experiment: Displacement of fluorescein-labeled MS574 from recombinant human BRD3 BrD1 after 1 hr by fluorescence anisotropy assay; procedure, shortened: as §1
[10] = biological target: Bromodomain-containing protein 4 (Mus musculus) (UniProt Q9ESU6); experiment: (§4) Inhibition of BRD4 in LPS-stimulated mouse RAW264.7 cells assessed as inhibition of NF-kappaB-mediated IL-6 expression preincubated for 30 mins followed by LPS stimulation measured after 24 hrs by ELISA; format: cell-based
Procedure, shortened: (§5)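 RAW264.7 cells grown in DMEM/10% FBS at 37 °C, 5% CO2, plated at 3 × 10^5 cells/mL, pretreated with inhibitor for 30 min. Medium was then replaced with LPS (1 µg/mL) plus inhibitor for 24 h. Compounds were diluted from DMSO to 0.28–50000 nM, final DMSO 0.05% (v/v). Supernatant IL-6 was measured by mouse ELISA read at 570 nm.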

[11] = biological target: T3, Bromodomain-containing protein 4; experiment: as §4; format: cell-based; procedure, shortened: as §5
[12] = biological target: T4, Bromodomain-containing protein 7 (Homo sapiens, UniProt Q9NPI1); experiment: Displacement of fluorescein-labeled MS226 from recombinant human BRD7 after 1 hr by fluorescence anisotropy assay; procedure, shortened: as §1
T4 sequence (Q9NPI1 whole entry): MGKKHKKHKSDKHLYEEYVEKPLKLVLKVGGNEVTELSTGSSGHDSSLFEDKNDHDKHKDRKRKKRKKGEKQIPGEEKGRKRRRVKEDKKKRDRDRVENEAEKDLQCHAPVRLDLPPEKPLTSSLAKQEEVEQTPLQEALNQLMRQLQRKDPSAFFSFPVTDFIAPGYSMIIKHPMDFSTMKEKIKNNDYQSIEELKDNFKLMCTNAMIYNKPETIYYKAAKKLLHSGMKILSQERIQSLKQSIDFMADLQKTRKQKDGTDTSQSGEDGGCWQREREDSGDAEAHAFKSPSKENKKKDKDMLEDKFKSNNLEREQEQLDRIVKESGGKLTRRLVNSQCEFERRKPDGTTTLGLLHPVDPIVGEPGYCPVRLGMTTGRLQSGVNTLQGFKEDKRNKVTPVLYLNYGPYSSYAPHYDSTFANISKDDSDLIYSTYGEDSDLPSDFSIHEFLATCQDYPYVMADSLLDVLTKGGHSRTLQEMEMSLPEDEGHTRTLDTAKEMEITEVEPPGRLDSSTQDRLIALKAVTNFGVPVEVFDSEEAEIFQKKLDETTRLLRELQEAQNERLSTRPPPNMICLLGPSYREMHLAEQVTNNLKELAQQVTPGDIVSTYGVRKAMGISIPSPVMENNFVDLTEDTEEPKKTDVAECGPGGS

T2 sequence (Q15059 whole entry): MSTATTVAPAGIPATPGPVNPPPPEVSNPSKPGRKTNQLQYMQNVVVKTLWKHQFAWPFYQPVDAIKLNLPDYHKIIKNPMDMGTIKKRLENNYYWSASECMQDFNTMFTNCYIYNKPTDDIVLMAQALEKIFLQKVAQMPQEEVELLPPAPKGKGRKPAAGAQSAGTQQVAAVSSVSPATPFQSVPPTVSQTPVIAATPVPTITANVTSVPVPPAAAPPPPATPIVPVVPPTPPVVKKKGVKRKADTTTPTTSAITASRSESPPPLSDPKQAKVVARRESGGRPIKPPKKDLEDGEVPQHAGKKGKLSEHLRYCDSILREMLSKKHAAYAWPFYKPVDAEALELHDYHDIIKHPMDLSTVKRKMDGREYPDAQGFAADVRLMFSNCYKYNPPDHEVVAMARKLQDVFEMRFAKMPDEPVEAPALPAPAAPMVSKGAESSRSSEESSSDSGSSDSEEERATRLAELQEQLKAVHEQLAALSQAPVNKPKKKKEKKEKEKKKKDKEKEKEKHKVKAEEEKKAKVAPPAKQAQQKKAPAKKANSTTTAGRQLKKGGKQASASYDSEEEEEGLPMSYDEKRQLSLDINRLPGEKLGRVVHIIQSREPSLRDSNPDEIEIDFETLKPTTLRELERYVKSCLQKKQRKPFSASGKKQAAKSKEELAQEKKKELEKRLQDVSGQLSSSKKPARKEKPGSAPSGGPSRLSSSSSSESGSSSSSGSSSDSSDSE
CREB-binding protein, sequence (Q92793 whole entry): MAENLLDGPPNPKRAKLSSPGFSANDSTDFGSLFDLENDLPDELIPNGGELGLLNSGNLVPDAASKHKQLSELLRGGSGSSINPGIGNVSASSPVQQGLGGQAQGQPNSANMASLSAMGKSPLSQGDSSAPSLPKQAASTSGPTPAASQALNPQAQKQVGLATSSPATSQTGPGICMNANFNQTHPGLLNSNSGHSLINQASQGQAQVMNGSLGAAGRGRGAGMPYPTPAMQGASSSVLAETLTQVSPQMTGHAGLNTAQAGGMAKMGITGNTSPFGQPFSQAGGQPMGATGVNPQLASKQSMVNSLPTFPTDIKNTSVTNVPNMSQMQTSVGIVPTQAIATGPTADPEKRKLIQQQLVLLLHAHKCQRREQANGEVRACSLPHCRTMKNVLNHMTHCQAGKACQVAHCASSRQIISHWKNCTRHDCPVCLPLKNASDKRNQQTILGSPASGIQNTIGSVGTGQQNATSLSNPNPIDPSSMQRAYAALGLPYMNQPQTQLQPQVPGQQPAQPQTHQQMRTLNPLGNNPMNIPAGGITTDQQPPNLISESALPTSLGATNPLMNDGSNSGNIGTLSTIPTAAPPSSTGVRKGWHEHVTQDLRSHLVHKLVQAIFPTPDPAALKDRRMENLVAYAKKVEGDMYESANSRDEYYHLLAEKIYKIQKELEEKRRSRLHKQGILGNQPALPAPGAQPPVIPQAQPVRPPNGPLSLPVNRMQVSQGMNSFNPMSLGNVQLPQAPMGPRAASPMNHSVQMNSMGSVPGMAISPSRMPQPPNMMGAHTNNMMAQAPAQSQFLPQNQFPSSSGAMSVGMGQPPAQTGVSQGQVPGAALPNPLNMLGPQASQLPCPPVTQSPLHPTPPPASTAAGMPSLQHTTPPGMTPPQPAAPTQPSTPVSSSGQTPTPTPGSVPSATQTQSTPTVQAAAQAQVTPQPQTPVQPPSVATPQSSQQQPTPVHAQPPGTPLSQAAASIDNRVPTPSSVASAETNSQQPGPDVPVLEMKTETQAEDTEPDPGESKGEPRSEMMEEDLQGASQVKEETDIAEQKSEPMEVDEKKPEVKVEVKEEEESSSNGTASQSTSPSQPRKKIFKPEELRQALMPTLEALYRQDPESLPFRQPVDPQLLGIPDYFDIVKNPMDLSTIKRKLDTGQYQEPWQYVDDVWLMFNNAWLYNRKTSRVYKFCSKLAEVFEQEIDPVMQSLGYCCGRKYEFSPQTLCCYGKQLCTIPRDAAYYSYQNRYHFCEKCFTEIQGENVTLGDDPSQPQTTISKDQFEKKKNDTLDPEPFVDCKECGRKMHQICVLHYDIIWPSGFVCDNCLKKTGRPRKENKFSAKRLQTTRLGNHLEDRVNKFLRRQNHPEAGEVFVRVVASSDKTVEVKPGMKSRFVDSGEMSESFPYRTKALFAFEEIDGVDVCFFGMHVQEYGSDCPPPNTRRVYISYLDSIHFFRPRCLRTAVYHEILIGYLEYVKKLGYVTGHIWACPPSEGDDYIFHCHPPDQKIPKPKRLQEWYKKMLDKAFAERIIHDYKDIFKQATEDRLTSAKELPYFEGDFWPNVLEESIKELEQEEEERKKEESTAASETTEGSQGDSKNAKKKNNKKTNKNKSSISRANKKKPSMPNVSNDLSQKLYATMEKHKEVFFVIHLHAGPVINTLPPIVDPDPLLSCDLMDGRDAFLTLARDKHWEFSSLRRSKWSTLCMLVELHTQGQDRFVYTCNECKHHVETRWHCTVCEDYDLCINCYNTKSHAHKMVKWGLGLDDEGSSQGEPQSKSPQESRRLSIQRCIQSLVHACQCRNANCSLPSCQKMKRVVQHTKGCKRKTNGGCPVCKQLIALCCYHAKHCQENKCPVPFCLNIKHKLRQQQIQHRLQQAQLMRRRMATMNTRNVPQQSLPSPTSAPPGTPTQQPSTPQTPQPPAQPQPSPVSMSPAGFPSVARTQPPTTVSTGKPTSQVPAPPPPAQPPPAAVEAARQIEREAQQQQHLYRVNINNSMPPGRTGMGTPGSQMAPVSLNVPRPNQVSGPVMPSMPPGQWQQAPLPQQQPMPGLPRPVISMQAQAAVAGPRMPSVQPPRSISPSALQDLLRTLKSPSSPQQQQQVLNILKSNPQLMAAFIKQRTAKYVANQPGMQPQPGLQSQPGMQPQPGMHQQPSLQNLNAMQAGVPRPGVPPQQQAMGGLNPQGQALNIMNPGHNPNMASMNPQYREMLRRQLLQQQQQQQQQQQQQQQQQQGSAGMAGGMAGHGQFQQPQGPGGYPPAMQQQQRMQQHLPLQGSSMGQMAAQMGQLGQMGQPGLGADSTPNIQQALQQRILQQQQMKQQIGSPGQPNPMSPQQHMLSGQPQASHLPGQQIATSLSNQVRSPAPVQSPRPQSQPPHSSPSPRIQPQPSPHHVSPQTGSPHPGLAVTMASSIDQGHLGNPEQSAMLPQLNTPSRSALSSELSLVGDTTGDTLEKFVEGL
SWI/SNF-related matrix-associated actin-dependent regulator of chromatin subfamily A member 4, sequence (P51532 whole entry): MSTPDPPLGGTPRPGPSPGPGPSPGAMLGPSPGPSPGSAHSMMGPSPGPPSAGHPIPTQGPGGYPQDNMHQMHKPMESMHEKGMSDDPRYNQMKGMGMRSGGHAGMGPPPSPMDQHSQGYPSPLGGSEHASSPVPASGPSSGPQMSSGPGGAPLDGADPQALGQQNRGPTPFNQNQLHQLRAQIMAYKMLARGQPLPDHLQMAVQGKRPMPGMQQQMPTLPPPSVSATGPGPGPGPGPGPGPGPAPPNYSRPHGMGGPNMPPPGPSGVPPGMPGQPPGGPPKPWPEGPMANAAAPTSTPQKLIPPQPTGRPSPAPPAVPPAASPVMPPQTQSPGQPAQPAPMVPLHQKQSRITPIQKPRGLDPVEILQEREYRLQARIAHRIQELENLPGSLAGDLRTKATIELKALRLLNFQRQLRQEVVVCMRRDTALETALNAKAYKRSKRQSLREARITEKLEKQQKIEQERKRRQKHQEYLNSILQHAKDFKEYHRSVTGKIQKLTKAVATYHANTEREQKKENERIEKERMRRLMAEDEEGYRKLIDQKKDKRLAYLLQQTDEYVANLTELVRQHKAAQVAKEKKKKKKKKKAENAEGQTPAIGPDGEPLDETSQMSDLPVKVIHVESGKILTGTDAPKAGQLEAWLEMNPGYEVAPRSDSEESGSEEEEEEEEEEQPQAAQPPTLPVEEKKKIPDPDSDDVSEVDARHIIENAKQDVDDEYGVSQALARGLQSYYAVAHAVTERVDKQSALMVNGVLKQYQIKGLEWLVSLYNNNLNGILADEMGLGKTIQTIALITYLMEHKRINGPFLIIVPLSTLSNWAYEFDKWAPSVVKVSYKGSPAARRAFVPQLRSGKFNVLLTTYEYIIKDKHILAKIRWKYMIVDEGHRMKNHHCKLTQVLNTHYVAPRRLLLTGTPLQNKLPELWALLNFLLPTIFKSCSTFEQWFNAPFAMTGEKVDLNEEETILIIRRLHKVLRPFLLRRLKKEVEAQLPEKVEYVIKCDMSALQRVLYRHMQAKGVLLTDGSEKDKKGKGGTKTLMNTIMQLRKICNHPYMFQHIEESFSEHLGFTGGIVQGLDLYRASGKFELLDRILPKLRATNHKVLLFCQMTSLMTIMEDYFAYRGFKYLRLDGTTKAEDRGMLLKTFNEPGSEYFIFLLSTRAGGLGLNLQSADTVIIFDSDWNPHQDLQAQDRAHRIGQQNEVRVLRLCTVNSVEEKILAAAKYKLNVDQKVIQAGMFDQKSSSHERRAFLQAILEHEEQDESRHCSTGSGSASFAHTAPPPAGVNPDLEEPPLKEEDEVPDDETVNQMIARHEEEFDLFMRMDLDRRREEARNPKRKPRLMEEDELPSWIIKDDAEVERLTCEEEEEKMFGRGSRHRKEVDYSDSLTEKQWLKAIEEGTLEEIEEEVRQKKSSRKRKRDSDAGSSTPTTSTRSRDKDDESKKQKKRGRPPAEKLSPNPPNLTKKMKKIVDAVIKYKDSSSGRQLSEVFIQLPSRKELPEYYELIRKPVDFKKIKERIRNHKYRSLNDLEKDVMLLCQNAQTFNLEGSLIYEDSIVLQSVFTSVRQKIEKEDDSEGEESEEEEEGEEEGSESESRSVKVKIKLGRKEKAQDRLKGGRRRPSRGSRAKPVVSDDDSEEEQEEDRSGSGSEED

Compound | Ki ([1]; read-out: Ki) | Ki [2] | other results
Cc1cc(/N=N/c2ccc(S(=O)(=O)Nc3cccc(C(F)(F)F)c3)cc2)cc(C)c1O | 6.13 µM | 7.77 µM | 
Cc1nc(/N=N/c2ccc(S(=O)(=O)Nc3ccccn3)cc2)c(CO)c(CN)c1O |  |  | inhibition [1]: inactive
Cc1cc(/N=N/c2ccc(S(=O)(=O)NCc3ccc(C(F)(F)F)cc3)cc2)cc(C)c1O | > 100 µM | > 100 µM | 
Cc1nc(/N=N/c2ccc(S(=O)(=O)Nc3ccccn3)cc2)c(CO)c(C)c1O |  |  | inhibition [1]: inactive
Cc1cc(/N=N/c2ccc(S(=O)(=O)Nc3ccccn3)cc2)cc(Cl)c1O | 1.4 µM | 4.81 µM | 
COc1c(C)cc(/N=N/c2ccc(S(=O)(=O)Nc3ccccn3)cc2)cc1C |  |  | inhibition [1]: inactive; inhibition [2]: inactive
COc1cc(/N=N/c2cc(C)c(O)c(C)c2)ccc1S(=O)(=O)Nc1ccccn1 | 3.13 µM | 7.77 µM | 
Cc1cc(/N=N/c2ccc(S(=O)(=O)N(C)c3ccccn3)cc2)cc(C)c1O | 7.89 µM | 7.12 µM | 
Cc1cc(/N=N/c2ccc(S(=O)(=O)Nc3ccccn3)cc2)cc(O)c1O | 2.39 µM | 3.27 µM | 
Cc1cc(/N=N/c2cccc(S(=O)(=O)Nc3ccccn3)c2)cc(C)c1O | 5.97 µM | 40.4 µM | 
COc1cc(/N=N/c2ccc(S(=O)(=O)Nc3ccccn3)cc2)c(N)cc1O | 1.28 µM | 5.39 µM | 
Cc1cc(/N=N/c2ccc(S(=O)(=O)Nc3ccccn3)cc2)cc(C)c1O | 0.91 µM | 4.3 µM | Ki ([1]; read-out: pKi (converted)): 0.912 µM; Ki [3]: < 6.56 µM; Ki [4]: 2.48 µM; inhibition [5]: Dose-dependent effect; IC50 [6]: 46.3 µM; Activity [7]: Non-toxic; Ki [8]: 7.15 µM; Ki [9]: 1.64 µM; inhibition [10]: Dose-dependent effect; IC50 [11]: 16 µM; Ki [12]: 3.54 µM
Cc1cc(/N=N/c2ccc(S(=O)(=O)Nc3ccccn3)cc2)nc(C)c1O | 2.31 µM | 24.6 µM | 
O=S(=O)(Nc1ccccn1)c1ccc(/N=N/c2ccc(O)c(Cl)c2)cc1 | 1.3 µM | 6.16 µM | 
Cc1cc(/N=N/c2ccc(S(=O)(=O)Nc3ccc(Cl)cn3)cc2)cc(C)c1O | 0.73 µM | 5.84 µM | 
O=S(=O)(Nc1ccccn1)c1ccc(/N=N/c2cc(Cl)c(O)c(Cl)c2)cc1 | 1.27 µM | 4.89 µM | 
Cc1nc(/N=N/c2ccc(S(=O)(=O)Nc3ccccn3)cc2)c(CO)c(C=O)c1O |  |  | inhibition [1]: inactive
Cc1cc(/N=N/c2cc(S(=O)(=O)O)c(C)cc2C)c(N)cc1O [ISCHEMIN] | 10.8 µM | 19.7 µM | 
CC(C)(C)c1cc(/N=N/c2ccc(S(=O)(=O)Nc3ccccn3)cc2)cc(C(C)(C)C)c1O |  |  | inhibition [1]: inactive; inhibition [2]: inactive
Cc1cc(/N=N/c2ccc(S(=O)(=O)Nc3ccc(C(=O)O)cn3)cc2)cc(C)c1O | 0.32 µM | 1.38 µM | 
Cc1cc(/N=N/c2ccc(S(=O)(=O)Nc3ccc(F)cn3)cc2)cc(C)c1O | 1.3 µM | 3.44 µM | 

Compound | Ki ([1]; read-out: Ki) | Ki [2] | other results
O=S(=O)(Nc1ccccn1)c1ccc(/N=N/c2ccc(O)c3c2NCCC3)cc1 |  |  | inhibition [1]: Active
CC1(C)Cc2c(/N=N/c3ccc(S(=O)(=O)Nc4ccccn4)cc3)ccc(O)c2O1 |  |  | inhibition [1]: Active
Cc1cc(/N=N/c2ccc(S(=O)(=O)Nc3ccc(F)cc3)cc2)cc(C)c1O | 1.84 µM | 8.87 µM | 
Cc1cc(C)c(S(=O)(=O)O)cc1/N=N/c1cc(C)c(O)c(C)c1 | 4.92 µM | 6.37 µM | 
Cc1cc(/N=N/c2ccc(S(=O)(=O)Nc3cc(Cl)ccn3)cc2)cc(C)c1O | 0.9 µM | 5.92 µM | 
O=S(=O)(Nc1ccccn1)c1ccc(/N=N/c2ccc(O)c3c2CCCC3)cc1 |  |  | inhibition [1]: Active
Cc1cc(/N=N/c2ccc(S(=O)(=O)Nc3ccccn3)cc2)cc(Br)c1O | 2.79 µM | 4.48 µM | 
Cc1cc(/N=N/c2ccc(S(=O)(=O)Nc3ccccn3)cc2)ccc1O | 6.43 µM | 8.2 µM | 
O=S(=O)(Nc1ccccn1)c1ccc(/N=N/c2ccc(O)c(O)c2)cc1 | 4.59 µM | 3.91 µM | 
CC(=O)Nc1c(C)cc(/N=N/c2ccc(S(=O)(=O)Nc3ccccn3)cc2)cc1C |  |  | inhibition [1]: inactive; inhibition [2]: inactive
O=S(=O)(Nc1ccccn1)c1ccc(/N=N/c2cc(Br)c(O)c(Br)c2)cc1 | 0.52 µM | 4.29 µM | 
COc1ccc(NS(=O)(=O)c2ccc(/N=N/c3cc(C)c(O)c(C)c3)cc2)nc1 | 0.5 µM | 2.23 µM | 
Cc1cc(/N=N/c2ccc(S(=O)(=O)Nc3ccc(C(N)=O)cc3)cc2)cc(C)c1O | 9.6 µM | 12.2 µM | 
O=S(=O)(Nc1ccccn1)c1ccc(/N=N/c2ccc(O)c(Br)c2)cc1 | 4.67 µM | 4.69 µM | 
CC(C)c1cc(/N=N/c2ccc(S(=O)(=O)Nc3ccccn3)cc2)cc(C(C)C)c1O |  |  | inhibition [1]: inactive; inhibition [2]: inactive
Cc1cc(/N=N/c2ccc(S(=O)(=O)Nc3ccc(C(F)(F)F)cc3)cc2)cc(C)c1O | 10.7 µM | 7.14 µM | 
COc1ccc(NS(=O)(=O)c2ccc(/N=N/c3cc(C)c(O)c(C)c3)cc2)cc1 | 6.48 µM | 6.59 µM | 
Cc1nc(/N=N/c2ccc(S(=O)(=O)Nc3ccccn3)cc2)c(C)c(C)c1O | 6.02 µM | 9.1 µM | 
Cc1cc(/N=N/c2ccc(S(=O)(=O)Nc3ccc(Br)cn3)cc2)cc(C)c1O | 6.54 µM | 38.7 µM | 
O=S(=O)(Nc1ccccn1)c1ccc(/N=N/c2ccc(O)c3ccccc23)cc1 |  |  | inhibition [1]: Active
O=S(=O)(Nc1ccccn1)c1ccc(/N=N/c2ccc(O)c(C(F)(F)F)c2)cc1 | 9.45 µM | 6.83 µM | 
